This is an account of results in the array DNA melting data of Ke et al. (doi:10.1101/2024.01.08.574731).

The nature of series [1]: melting temperature; fluorescence melt of hairpins on a sequencing array, two-state fit, raised by 9.35 °C to match UV melts. As to conditions: sodium 0.088 M. The method in brief: (§1)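 To match UV melts, fitted temperatures were raised by 9.35 °C. These fits were bootstrapped two-state models that gave melting temperature and folding enthalpy, combined by inverse variance over four replicates. The input was normalised Cy3 fluorescence of library hairpins with annealed Cy3 and quencher oligos on a sequenced MiSeq flow cell, imaged in 50 mM Na-HEPES pH 8.0, 25 mM NaCl in 2.5 °C steps up to 60 °C.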

Series [2] is described as follows: folding enthalpy; higher = less favourable; fluorescence melt of hairpins on a sequencing array, two-state fit. The settings on record: sodium 0.088 M. The gist of the method:
as §1

With GTGCATGGAAACGTGTAC ((.((.(....).)).)), the Tm in series [1] was 38.6 °C. In series [2], the folding enthalpy was -17.6 kcal/mol.

In the case of GTGCCACCGAAAGGTCAC (((..(((....)))))), in series [1], the Tm was found to be 50.5 °C. Further, the folding enthalpy in series [2] is -9.49 kcal/mol.

Turning to GTGCCAGGAAACTGGCGC (.(((((....))))).), the Tm in series [1] amounted to 62 °C. In addition, in series [2], the folding enthalpy is -22.8 kcal/mol.

As for GTGCCAGGAAACTGGTAC ((.((((....)))).)), in series [1], the Tm was found to be 53.8 °C. In series [2], the folding enthalpy was -29.9 kcal/mol.

For GTGCCCGGAAACGAGCAC ((((.((....)).)))), the Tm in series [1] turned out to be 52.8 °C. Also, the folding enthalpy in series [2] was -41.2 kcal/mol.

Turning to GTGCCCGGAAACGGACAC (((.(((....))).))), in series [1], the Tm came to 53.8 °C. Further, the folding enthalpy in series [2] was -50.2 kcal/mol.

In the case of GTGCCGCGAAAGCGACAC (((.(((....))).))), the Tm in series [1] stood at 65.7 °C. In addition, in series [2], the folding enthalpy was -34.4 kcal/mol.

As to GTGCCGCGAAAGCGCAC (((.(((....)))))), the Tm in series [1] is 69 °C. Further, in series [2], the folding enthalpy is -21.1 kcal/mol.

For GTGCCTGGAAACAAGCAC ((((.((....)).)))), the Tm in series [1] worked out at 42.7 °C. Besides, the folding enthalpy in series [2] is -24.6 kcal/mol.

Regarding GTGCCTGGAAACAGGCGC (.(((((....))))).), the Tm in series [1] amounted to 65 °C. Further, the folding enthalpy in series [2] is -20.3 kcal/mol.

Turning to GTGCGACGAAAGTCCCAC (((.(((....))).))), the Tm in series [1] amounted to 47.4 °C. For the same sequence, the folding enthalpy in series [2] was -30.8 kcal/mol.

Take GTGCGACGAAAGTCTCAC (((.(((....))).))): the Tm in series [1] was determined as 50.5 °C. Moreover, the folding enthalpy in series [2] was -41.1 kcal/mol.

As for GTGCGAGGAAACTCACAC (((.(((....))).))), the Tm in series [1] stood at 45.8 °C. Moreover, in series [2], the folding enthalpy was -34.2 kcal/mol.

As to GTGCGAGGAAACTCGTAC ((.((((....)))).)), the Tm in series [1] is 53.4 °C. Besides, in series [2], the folding enthalpy is -31.6 kcal/mol.

Take GTGCGCGAAAGCGCTCAC ((((((....)))..))): the Tm in series [1] was 40.4 °C. Also, the folding enthalpy in series [2] is -7.75 kcal/mol.

In the case of GTGCGCGAAAGCGGACAC ((((((....)))..))), the Tm in series [1] came out at 63.7 °C. The folding enthalpy in series [2] was -11.1 kcal/mol.

With GTGCGCGGAAACGCACAC (((.(((....))).))), in series [1], the Tm is 65.5 °C. The folding enthalpy in series [2] is -19.2 kcal/mol.

Take GTGCGCGGAAACGTGCGC (.((.((....)).)).): the Tm in series [1] came to 59 °C. Moreover, the folding enthalpy in series [2] is -25.9 kcal/mol.

GTGCGGCGAAAGCCCAC (((.(((....)))))): in series [1], the Tm came to 57.6 °C. Moreover, in series [2], the folding enthalpy was -20.7 kcal/mol.

Consider GTGCGGCGAAAGCCTCAC (((.(((....))).))), for which, in series [1], the Tm was determined as 53.8 °C. The folding enthalpy in series [2] is -29.4 kcal/mol.

Regarding GTGCGGGCGAAAGCCCAC (((..(((....)))))), the Tm in series [1] came out at 62.1 °C. For the same sequence, the folding enthalpy in series [2] was -10.3 kcal/mol.

For GTGCGGGGAAACCCACAC (((.(((....))).))), the Tm in series [1] came out at 51.6 °C. In series [2], the folding enthalpy is -37.9 kcal/mol.

For GTGCGGGGAAACCCGTAC ((.((((....)))).)), the Tm in series [1] amounted to 59.1 °C. Moreover, the folding enthalpy in series [2] is -27.4 kcal/mol.

Turning to GTGCGTGGAAACACGTGC (..((((....))))..), in series [1], the Tm was 51.5 °C. In addition, the folding enthalpy in series [2] is -18.4 kcal/mol.

As to GTGCTAACGAAAGTTCAC (((..(((....)))))), the Tm in series [1] worked out at 25.4 °C. Moreover, in series [2], the folding enthalpy was -7.2 kcal/mol.

Regarding GTGCTACGAAAGTATCAC (((.(((....))).))), the Tm in series [1] amounted to 44.6 °C. Further, in series [2], the folding enthalpy was -35.5 kcal/mol.

In the case of GTGCTAGCGAAAGCTCAC (((..(((....)))))), the Tm in series [1] came out at 42.1 °C. Further, the folding enthalpy in series [2] is -9.59 kcal/mol.

GTGCTAGGAAACTAGTGC (..((((....))))..): the Tm in series [1] amounted to 39.1 °C. For the same sequence, the folding enthalpy in series [2] was -30.2 kcal/mol.

In the case of GTGCTCGAAAGAGAGCAC ((((((....)))..))), the Tm in series [1] amounted to 58.2 °C. Further, in series [2], the folding enthalpy was -34.2 kcal/mol.

GTGCTCGAAAGAGCGCAC ((((((....)))..))): the Tm in series [1] stood at 57.1 °C. Moreover, in series [2], the folding enthalpy is -11.6 kcal/mol.

On to GTGCTCGAAAGAGGCCAC ((((((....)))..))), for which the Tm in series [1] was determined as 35.9 °C. For the same sequence, in series [2], the folding enthalpy was -16 kcal/mol.

For the sequence GTGCTCGGAAACGAACAC (((.(((....))).))), the Tm in series [1] was 47.6 °C. For the same sequence, the folding enthalpy in series [2] was -35.3 kcal/mol.

GTGCTCGGAAACGAGTAC ((.((((....)))).)): in series [1], the Tm is 55.4 °C. The folding enthalpy in series [2] was -43.8 kcal/mol.

Take GTGCTCGGAAACGGGTAC ((.(.((....)).).)): the Tm in series [1] turned out to be 41.9 °C. Moreover, the folding enthalpy in series [2] was -32.8 kcal/mol.

As to GTGCTGCCGAAAGGCCAC (((..(((....)))))), the Tm in series [1] is 48.1 °C. In series [2], the folding enthalpy was -11.5 kcal/mol.

Regarding GTGCTGGGAAACCAGCGC (.(((((....))))).), the Tm in series [1] amounted to 61.6 °C. Further, in series [2], the folding enthalpy is -29.5 kcal/mol.

Take GTGCTGGGAAACCGGTAC ((.(.((....)).).)): in series [1], the Tm was 42.1 °C. Moreover, the folding enthalpy in series [2] is -33.1 kcal/mol.
